Data set [1] concerns Rattus norvegicus. In words: Antiobesity activity in deit-induced obese rat model assessed as suppression of acute food intake at 10 mg/kg, iv relative to control. It counts as functional. The procedure, abridged:
(§1)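 Acute food intake was measured and expressed as percent suppression versus vehicle-treated rats. Melanotan-II served as the positive control.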

Data set [2] has as its target T1, Bombesin receptor subtype-3 (Homo sapiens) (UniProt P32247).
T1 sequence (whole entry): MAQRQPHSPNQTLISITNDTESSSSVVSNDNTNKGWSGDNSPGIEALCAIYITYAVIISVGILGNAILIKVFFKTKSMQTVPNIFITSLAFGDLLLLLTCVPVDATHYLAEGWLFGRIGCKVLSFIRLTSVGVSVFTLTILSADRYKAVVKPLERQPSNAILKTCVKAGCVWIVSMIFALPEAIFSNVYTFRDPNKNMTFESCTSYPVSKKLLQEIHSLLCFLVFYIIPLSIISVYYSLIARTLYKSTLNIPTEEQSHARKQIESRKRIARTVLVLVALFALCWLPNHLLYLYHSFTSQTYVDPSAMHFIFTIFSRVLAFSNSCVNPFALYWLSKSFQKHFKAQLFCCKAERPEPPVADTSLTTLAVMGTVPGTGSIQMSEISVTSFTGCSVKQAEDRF
Description: Agonist activity at human BRS3 expressed in HEK293AEQ cells after 10 mins by aequorin bioluminescence assay relative to dY-peptide. It counts as functional, cell-based.

Data set [3] is described as follows: Ratio of drug level in brain to plasma in rat at 1 mg/kg, iv after 0.25 hr. It counts as ADME, organism-based. Details: dose 1 mg/kg, route intravenous. The note with it: brain and plasma, read-out: BPR. The procedure, abridged:
(§2)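 Rats received a single 1 mg/kg IV dose. Total drug concentration in brain and the brain/plasma ratio were measured at 0.25, 1 and 2 h post-dose.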

For data set [4], the system named is Rattus norvegicus. In words: Antiobesity activity in deit-induced obese rat model assessed as suppression of acute food intake at 0.3 mg/kg, iv relative to control. Type of data set: functional. The procedure, abridged:
as §1

The target in data set [5] is T2, Bombesin receptor subtype-3 (Rattus norvegicus) (UniProt Q8K418).
T2 sequence (whole entry): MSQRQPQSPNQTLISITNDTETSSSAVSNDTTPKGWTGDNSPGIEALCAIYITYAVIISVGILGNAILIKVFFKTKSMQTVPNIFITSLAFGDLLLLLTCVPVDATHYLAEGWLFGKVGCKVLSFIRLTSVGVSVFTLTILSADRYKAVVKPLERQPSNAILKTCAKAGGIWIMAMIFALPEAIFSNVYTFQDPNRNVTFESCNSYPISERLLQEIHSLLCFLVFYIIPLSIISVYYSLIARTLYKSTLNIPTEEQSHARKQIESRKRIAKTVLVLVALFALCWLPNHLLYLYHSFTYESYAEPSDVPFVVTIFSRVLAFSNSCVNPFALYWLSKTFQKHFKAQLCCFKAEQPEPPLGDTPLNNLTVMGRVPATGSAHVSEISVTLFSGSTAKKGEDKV
In words: Agonist activity at rat BRS3 expressed in HEK293AEQ cells after 10 mins by aequorin bioluminescence assay relative to dY-peptide. Details: concentration or dose not given beside the values. Type of data set: functional, cell-based.

The nature of data set [6]: Ratio of drug level in brain to plasma in rat at 1 mg/kg, iv after 1 hr. Type of data set: ADME, organism-based. Further details: dose 1 mg/kg, route intravenous. The note with it: brain and plasma, read-out: BPR. The procedure, abridged: as §2
Data set [7] concerns the target T3, Bombesin receptor subtype-3 (Rattus norvegicus, UniProt Q8K418).
T3 sequence (Q8K418 whole entry): T2 sequence (whole entry)
Description: Agonist activity at rat BRS3 expressed in HEK293AEQ cells after 10 mins by aequorin bioluminescence assay. It counts as functional, cell-based.

Data set [8] in a line: Drug level in rat brain at 1 mg/kg, iv after 2 hrs. Type of data set: ADME, organism-based. Details: dose 1 mg/kg, route intravenous. The note with it: read-out: Drug uptake. In outline: as §2
Data set [9] can be described thus: Drug level in rat brain at 1 mg/kg, iv after 1 hr. Type of data set: ADME, organism-based. The note with it: read-out: Drug uptake. Details: dose 1 mg/kg, route intravenous. The procedure, abridged:
as §2

A short description of data set [10]: Clearance in rat. Type of data set: ADME, organism-based. The note with it: in vivo.
Data set [11] can be described thus: Drug level in rat brain at 1 mg/kg, iv after 0.25 hrs. Type of data set: ADME, organism-based. Further details: dose 1 mg/kg, route intravenous. The note with it: read-out: Drug uptake. The procedure, abridged: as §2
The nature of data set [12]: Ratio of drug level in brain to plasma in rat at 1 mg/kg, iv after 2 hrs. It counts as ADME, organism-based. Details: dose 1 mg/kg, route intravenous. The following applies: brain and plasma, read-out: BPR. In outline: as §2
Data set [13] deals with T4, Bombesin receptor subtype-3 (Homo sapiens, UniProt P32247).
T4 sequence (P32247 whole entry): T1 sequence (whole entry)
In words: Agonist activity at human BRS3 expressed in HEK293AEQ cells after 10 mins by aequorin bioluminescence assay. Type of data set: functional, cell-based.

A short description of data set [14]: Bioavailability in rat. It counts as ADME, organism-based. The note with it: in vivo.
The nature of data set [15]: Half life in rat. The following applies: in vivo. Type of data set: ADME, organism-based.

What is called EC50 is the concentration giving half of the maximal effect. The clearance is the rate of elimination divided by the concentration. For orientation: bioavailability means the share of a dose that reaches the circulation, judged against a reference dose that is usually intravenous. A word on the half-life: it is the time in which the quantity being followed falls by half. Turning to `Nc1n[nH]c2nc(N3CCCCC3)c3c(c12)CCN(Cc1ccccc1)C3`, the Activity in the data set on Rattus norvegicus [1] was 31.6%; in [2], 60%; in the data set with Rattus norvegicus [4], 43.6%; in data set [5], 105%. For the same molecule, in [3], the Kp at 0.25 h is 4.4. Besides, the Kp at 1 h in data set [6] worked out at 3.2. For the same molecule, the EC50 in [7] worked out at 380 nM; in data set [13] it was 4520 nM. For the same molecule, the concentration at 2 h in data set [8] was 140 nM. The concentration at 1 h in [9] is 390 nM. The clearance in [10] was 45 mL/min/kg. The concentration at 0.25 h in data set [11] was 1210 nM. In addition, in data set [12], the Kp at 2 h is 3.4. In data set [14], this molecule showed a bioavailability of 5.7%. In [15], this molecule had a half-life of 43.8 min.

The values above are taken from ChEMBL document CHEMBL1157936, “Synthesis of 7-benzyl-5-(piperidin-1-yl)-6,7,8,9-tetrahydro-3H-pyrazolo[3,4-c][2,7]naphthyridin-1-ylamine and its analogs as bombesin receptor subtype-3 agonists” (Bioorg Med Chem Lett, 2010).
